Test results reported in ChEMBL document CHEMBL2157949 (J Med Chem, 2012).
Activity calls are given as the source filed them. The rule behind the calls is not given here.

Key:
IGROV-1 [1] = test: Growth inhibition of human IGROV1 cells endogenously expressing RFC/FRalpha/PCFT incubated for 96 hrs by CellTiter-blue cell viability assay; format: functional, cell-based; settings: IGROV-1, 96 h
IGROV-1 [2] = test: Growth inhibition of human IGROV1 cells endogenously expressing RFC/FRalpha/PCFT in presence of folic acid incubated for 96 hrs by CellTiter-blue cell viability assay; format: functional, cell-based; settings: IGROV-1, 96 h
R2 [3] = test: Growth inhibition of Chinese hamster R2 cells expressing empty vector control incubated for 96 hrs by CellTiter-blue cell viability assay; settings: Cricetulus griseus, R2, 96 h
KB [4] = test: Growth inhibition of human KB cells endogenously expressing RFC/FRalpha/PCFT incubated for 96 hrs by CellTiter-blue cell viability assay; format: functional, cell-based
[5] = Growth inhibition of Chinese hamster RT16 cells expressing human folate receptor alpha incubated for 96 hrs by CellTiter-blue cell viability assay; format: functional, cell-based; settings: Cricetulus griseus, RT16, 96 h
KB [6] = test: Growth inhibition of human KB cells endogenously expressing RFC/FRalpha/PCFT in presence of folic acid incubated for 96 hrs by CellTiter-blue cell viability assay; format: functional, cell-based
[7] = Growth inhibition of Chinese hamster RT16 cells expressing human folate receptor alpha incubated for 96 hrs in presence of folic acid by CellTiter-blue cell viability assay; format: functional, cell-based; settings: Cricetulus griseus, RT16, 96 h
R2 [8] = test: Growth inhibition of Chinese hamster R2 cells expressing human PCFT incubated for 96 hrs by CellTiter-blue cell viability assay; format: functional, cell-based, Cricetulus griseus; settings: R2, 96 h
Summary of the method: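 R2/hPCFT4 CHO cells maintained beforehand in folate-free RPMI 1640 with dialyzed FBS, 25 nM LCV and G418. Assay: ~2500–5000 cells/well in folate-free RPMI 1640 (pH 7.2) with 25 nM LCV, 10% dialyzed FBS, antibiotics and L-glutamine, over a range of drug concentrations.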

[9] = Growth inhibition of Chinese hamster PC43-10 cells expressing reduced folate carrier incubated for 96 hrs by CellTiter-blue cell viability assay; format: functional, cell-based; settings: Cricetulus griseus, PC43-10, 96 h
R2 [10] = test: Growth inhibition of Chinese hamster R2 cells deficient in reduced folate carrier and human folate receptor alpha incubated for 96 hrs by CellTiter-blue cell viability assay; format: cell-based, Cricetulus griseus; settings: R2, 96 h
[11] = target: T1, Trifunctional purine biosynthetic protein adenosine-3 (Homo sapiens, UniProt P22102); test: Inhibition of GARFTase in human IGROV1 cells assessed as reduction in [14C]glycine incorporation into [14C]formyl GAR incubated for 15 hrs in complete folate free RPMI medium in presence of 2 nM leucovorin; format: cell-based, IGROV-1
T1 sequence (P22102 whole entry): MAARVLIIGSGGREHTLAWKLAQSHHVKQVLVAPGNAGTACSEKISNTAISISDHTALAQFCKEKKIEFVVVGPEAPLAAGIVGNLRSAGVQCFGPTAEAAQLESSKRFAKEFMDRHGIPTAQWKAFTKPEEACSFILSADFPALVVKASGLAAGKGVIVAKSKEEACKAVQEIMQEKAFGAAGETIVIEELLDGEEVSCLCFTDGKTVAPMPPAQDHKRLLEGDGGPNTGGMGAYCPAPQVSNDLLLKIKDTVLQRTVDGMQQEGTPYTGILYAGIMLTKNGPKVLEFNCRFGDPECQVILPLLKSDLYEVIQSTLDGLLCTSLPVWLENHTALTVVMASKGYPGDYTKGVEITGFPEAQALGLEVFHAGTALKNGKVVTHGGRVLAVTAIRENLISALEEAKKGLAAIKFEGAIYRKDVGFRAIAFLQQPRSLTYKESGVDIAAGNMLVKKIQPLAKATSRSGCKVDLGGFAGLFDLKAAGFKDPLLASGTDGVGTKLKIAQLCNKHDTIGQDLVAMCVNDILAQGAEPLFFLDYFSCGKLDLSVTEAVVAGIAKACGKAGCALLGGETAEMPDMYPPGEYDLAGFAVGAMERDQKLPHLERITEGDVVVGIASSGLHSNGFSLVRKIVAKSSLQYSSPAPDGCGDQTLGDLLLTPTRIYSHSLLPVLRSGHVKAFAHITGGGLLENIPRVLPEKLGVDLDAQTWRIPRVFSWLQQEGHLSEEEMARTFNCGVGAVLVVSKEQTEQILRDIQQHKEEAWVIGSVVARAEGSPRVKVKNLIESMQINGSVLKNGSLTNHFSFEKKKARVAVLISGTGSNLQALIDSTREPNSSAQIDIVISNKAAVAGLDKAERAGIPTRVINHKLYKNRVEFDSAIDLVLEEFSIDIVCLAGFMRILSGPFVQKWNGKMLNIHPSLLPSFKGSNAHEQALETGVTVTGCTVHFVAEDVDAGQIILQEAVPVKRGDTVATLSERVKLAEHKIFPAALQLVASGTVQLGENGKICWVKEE

[12] = target: T2, Proton-coupled folate transporter (Homo sapiens, UniProt Q96NT5); test: Inhibition of [3H]MTX transport at human PCFT expressed in Chinese hamster R2 cells at pH 6.8 by Dixon plot; format: cell-based
T2 sequence (Q96NT5 whole entry): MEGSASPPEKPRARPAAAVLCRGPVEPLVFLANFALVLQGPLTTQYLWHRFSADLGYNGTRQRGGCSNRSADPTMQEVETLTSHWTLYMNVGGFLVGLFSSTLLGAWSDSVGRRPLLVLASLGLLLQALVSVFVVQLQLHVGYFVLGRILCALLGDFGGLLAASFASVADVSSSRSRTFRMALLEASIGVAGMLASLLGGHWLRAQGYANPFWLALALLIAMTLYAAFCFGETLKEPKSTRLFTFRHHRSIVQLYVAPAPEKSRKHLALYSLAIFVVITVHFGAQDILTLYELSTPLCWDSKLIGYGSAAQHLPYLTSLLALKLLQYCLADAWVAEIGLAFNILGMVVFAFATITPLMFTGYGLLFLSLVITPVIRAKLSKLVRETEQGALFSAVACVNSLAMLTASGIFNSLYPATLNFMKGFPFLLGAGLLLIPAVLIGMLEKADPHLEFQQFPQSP
Summary of the method: (§1)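 R2/hPCFT4 CHO cells grown in spinner flasks, resuspended in HBS at pH 6.8 or MES-buffered saline at pH 5.5. Uptake quenched with ice-cold DPBS and normalized to protein. Mean ± SE, n=4–8.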

KB [13] = test: Growth inhibition of human KB cells endogenously expressing RFC/FRalpha/PCFT in presence of 60 uM adenosine incubated for 96 hrs by CellTiter-blue cell viability assay; format: functional, cell-based
[14] = target: T3, Proton-coupled folate transporter (Homo sapiens) (UniProt Q96NT5); test: Ratio of Ki for human PCFT at pH 6.8 to Ki for human PCFT at pH 5.5 by [3H]MTX transport assay
T3 sequence (whole entry): T2 sequence (Q96NT5 whole entry)

IGROV-1 [15] = test: Growth inhibition of human IGROV1 cells endogenously expressing RFC/FRalpha/PCFT in presence of 10 uM thymidine incubated for 96 hrs by CellTiter-blue cell viability assay; format: functional, cell-based
KB [16] = test: Growth inhibition of human KB cells endogenously expressing RFC/FRalpha/PCFT in presence of 320 uM 5-amino-4-imidazolecarboxamide incubated for 96 hrs by CellTiter-blue cell viability assay; format: functional, cell-based
KB [17] = test: Growth inhibition of human KB cells endogenously expressing RFC/FRalpha/PCFT in presence of 50 nM leucovorin incubated for 96 hrs by CellTiter-blue cell viability assay; format: functional, cell-based
Summary of the method: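 KB cells in complete folate-free RPMI 1640 with 10% dialyzed FBS and LCV at 50 nM (versus the standard 2 nM), exposed to a range of antifolate concentrations for up to 96 h. Cell density read by CellTiter-blue fluorescence and normalized to drug-free cells. Representative data from experiments run in duplicate.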

IGROV-1 [18] = test: Growth inhibition of human IGROV1 cells endogenously expressing RFC/FRalpha/PCFT in presence of 320 uM 5-amino-4-imidazolecarboxamide incubated for 96 hrs by CellTiter-blue cell viability assay; format: functional, cell-based
KB [19] = test: Growth inhibition of human KB cells endogenously expressing RFC/FRalpha/PCFT in presence of 10 uM thymidine incubated for 96 hrs by CellTiter-blue cell viability assay; format: functional, cell-based
KB [20] = test: Inhibition of colony formation of human KB cells endogenously expressing RFC/FRalpha/PCFT incubated for 14 days by methylene blue staining based clonogenicty assay; format: functional, cell-based; settings: 336 h
IGROV-1 [21] = test: Growth inhibition of human IGROV1 cells endogenously expressing RFC/FRalpha/PCFT in presence of 60 uM adenosine incubated for 96 hrs by CellTiter-blue cell viability assay; format: functional, cell-based
[22] = target: Folate receptor alpha (Homo sapiens) (UniProt P15328); format: cell-based; settings: CHO
Folate receptor alpha (Homo sapiens), sequence (P15328 25-234 limits assumed): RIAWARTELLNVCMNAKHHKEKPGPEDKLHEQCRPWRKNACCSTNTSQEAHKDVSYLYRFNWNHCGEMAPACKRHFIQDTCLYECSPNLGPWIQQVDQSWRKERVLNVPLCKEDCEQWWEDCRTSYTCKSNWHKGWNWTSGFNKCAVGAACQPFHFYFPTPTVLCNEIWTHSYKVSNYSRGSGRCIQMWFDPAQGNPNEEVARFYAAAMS

[23] = target: T2, Proton-coupled folate transporter; test: Inhibition of [3H]MTX transport at human PCFT expressed in Chinese hamster R2 cells at pH 5.5 by Dixon plot; format: cell-based; summary of the method: as §1

SMILES | IC50 (KB [4]) [nM] | IC50 (KB [6]) [nM] | IC50 (IGROV-1 [1]) [nM] | IC50 (IGROV-1 [2]) [nM] | IC50 (R2 [3]) [nM] | IC50 [5] [nM] | IC50 [7] [nM] | IC50 (R2 [8]) [nM] | IC50 [9] [nM] | IC50 (R2 [10]) [nM] | other results
Nc1nc2[nH]c(CCCCc3cc(C(=O)N[C@@H](CCC(=O)O)C(=O)O)cs3)cc2c(=O)[nH]1 | 0.27 | > 1000 | 1.4 | > 1000 | > 1000 | 2.6 | > 1000 | 63.8 | > 1000 | > 1000 | IC50 [11]: 2.03 nM; Ki [12]: 30.7 µM; growth inhibition (GI) (KB [13]): inactive; Ratio Ki [14]: 70; growth inhibition (GI) (IGROV-1 [15]): Active; growth inhibition (GI) (KB [16]): inactive; IC50 (KB [17]): > 20 nM; growth inhibition (GI) (IGROV-1 [18]): inactive; growth inhibition (GI) (KB [19]): Active; IC50 (KB [20]): 0.16 nM; growth inhibition (GI) (IGROV-1 [21]): inactive; relative binding affinity (RBA) [22]: > 1; Ki [23]: 420 nM
Nc1nc2[nH]c(CCCCc3ccc(C(=O)N[C@@H](CCC(=O)O)C(=O)O)s3)cc2c(=O)[nH]1 | – | > 1000 | – | > 1000 | > 1000 | – | > 1000 | – | > 1000 | > 1000 | IC50 [11]: 3.46 nM; IC50 (KB [17]): 2.2 nM; IC50 (KB [20]): 0.2 nM; relative binding affinity (RBA) [22]: > 1
Nc1nc2[nH]c(CCCCc3sccc3C(=O)N[C@@H](CCC(=O)O)C(=O)O)cc2c(=O)[nH]1 | 171 | > 1000 | – | – | > 1000 | > 1000 | > 1000 | > 1000 | > 1000 | > 1000 | –
Nc1nc2[nH]c(CCCCc3ccsc3C(=O)N[C@@H](CCC(=O)O)C(=O)O)cc2c(=O)[nH]1 | 267 | > 1000 | – | – | > 1000 | > 1000 | > 1000 | > 1000 | > 1000 | > 1000 | –
Nc1nc2[nH]c(CCC#Cc3cscc3C(=O)N[C@@H](CCC(=O)O)C(=O)O)cc2c(=O)[nH]1 | > 1000 | > 1000 | – | – | > 1000 | > 1000 | > 1000 | > 1000 | > 1000 | > 1000 | –

Now from value to compound, other results behind:

IC50 (KB [4]) [nM] | IC50 (KB [6]) [nM] | SMILES | IC50 (IGROV-1 [1]) [nM] | IC50 (IGROV-1 [2]) [nM] | IC50 (R2 [3]) [nM] | IC50 [5] [nM] | IC50 [7] [nM] | IC50 (R2 [8]) [nM] | IC50 [9] [nM] | IC50 (R2 [10]) [nM] | other results
> 1000 | > 1000 | Nc1nc2[nH]c(CCC#Cc3ccc(C(=O)N[C@@H](CCC(=O)O)C(=O)O)s3)cc2c(=O)[nH]1 | > 1000 | > 1000 | > 1000 | 12.1 | > 1000 | > 1000 | > 1000 | > 1000 | –
> 1000 | > 1000 | Nc1nc2[nH]c(CCC#Cc3cc(C(=O)N[C@@H](CCC(=O)O)C(=O)O)cs3)cc2c(=O)[nH]1 | > 1000 | > 1000 | > 1000 | 8.26 | > 1000 | > 1000 | > 1000 | > 1000 | –
